Experimental findings from ChEMBL document CHEMBL1156796, “Design, synthesis, and antihepatitis B virus activities of novel 2-pyridone derivatives” (J Med Chem, 2010) are described below.

Data set [1] is described as follows: Selectivity index, ratio of CC50 for human HepG2(2.2.15) cells to IC50 for HBV infected in human HepG2(2.2.15) cells assessed as inhibition of HBsAg. In kind it is functional. In short, it runs like this:
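MTT at 5 g/L added 4 h before lysis in 10% SDS/50% DMF, pH 7.2, with OD read at 570 nm. IC50: HBsAg in day-9 supernatants measured by ELISA. SI = CC50/IC50.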

Data set [2] is described as follows: Selectivity index, ratio of CC50 for human HepG2(2.2.15) cells to IC50 for HBV infected in human HepG2(2.2.15) cells assessed as inhibition of HBeAg. Type of data set: functional.
For data set [3], the system named is Hepatitis B virus. Description: Antiviral activity against HBV infected in human HepG2(2.2.15) cells assessed as inhibition of HBsAg level after 9 days by ELISA. Type of data set: functional, organism-based. As to conditions: HepG2 2.2.15, 216 h. In general terms: An ELISA detects its analyte on a solid surface through an enzyme-linked reagent.
A short description of data set [4]: Selectivity index, ratio of CC50 for human HepG2(2.2.15) cells to IC50 for HBV infected in human HepG2(2.2.15) cells assessed as inhibition of HBV DNA replication. Type of data set: functional.
Data set [5] is described as follows: Cytotoxicity against human HepG2(2.2.15) cells. In kind it is cell-based.
The test system of data set [6] is Hepatitis B virus. Briefly: Antiviral activity against HBV infected in human HepG2(2.2.15) cells assessed as inhibition of HBV DNA replication after 9 days by PCR. Type of data set: functional, organism-based. As to conditions: Hepatitis B virus, HepG2 2.2.15, 216 h; read-out: IC50.
The subject of data set [7] is Hepatitis B virus. Description: Antiviral activity against HBV infected in human HepG2(2.2.15) cells assessed as inhibition of HBeAg level after 9 days by ELISA. Type of data set: functional, organism-based. As to conditions: HepG2 2.2.15, 216 h.
For data set [8], the system named is Hepatitis B virus. Description: Antiviral activity against HBV infected in human HepG2(2.2.15) cells assessed as inhibition of HBV DNA replication after 9 days by PCR relative to adefovir. Type of data set: functional. The essentials: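 HepG2 2.2.15 cells treated with different dosages of compound; culture supernatants collected nine days after treatment. IC50 taken as the concentration giving 50% inhibition of HBV DNA replication.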

The IC50 is the point on the concentration scale where inhibition reaches its midpoint. What is called CC50 is the concentration at which the toxic effect on the cells reaches its halfway point. High values mean lower toxicity to the cells, low ones greater toxicity to the cells. For `CCCC/N=C(\c1ccc(=O)n(CCCC)c1)c1ccc(OC)cc1O`, the figures for the “Ratio CC50/IC50” value in data set [1], in data set [2] and in data set [4] were 0.5, 1 and 466.67, respectively. The values for the IC50 in data set [3], in data set [6] and in data set [7] were 111 µM, 0.12 µM and 56 µM, respectively. In addition, in data set [5], the half-maximal cytotoxic concentration (CC50) was determined as 56 µM. The “fold change (FC)” value in data set [8] turned out to be 4.

Consider `COc1ccc(/C(=N/C2CCCCC2)c2ccc(=O)n(C3CCCCC3)c2)c(O)c1`, for which the “Ratio CC50/IC50” value was 1.93 in data set [1], 5.45 in data set [2] and 96.75 in data set [4]. For the same compound, the figures for the half-maximal inhibitory concentration (IC50) in data set [3], in data set [6] and in data set [7] were 201 µM, 4 µM and 71 µM, respectively. The CC50 in data set [5] amounted to 387 µM.

Regarding `COc1ccc(C(=O)c2ccc(=O)n(-c3ccccc3)c2)c(O)c1`, the “Ratio CC50/IC50” value is recorded as 1.02 in data set [1], 2.36 in data set [2] and 8.95 in data set [4]. Further, the half-maximal inhibitory concentration (IC50) amounted to 176 µM in data set [3], 20 µM in data set [6] and 76 µM in data set [7]. For the same compound, in data set [5], the cytotoxic concentration (CC50) was determined as 179 µM.

`CCCCC/N=C(\c1ccc(=O)n(CCCCC)c1)c1ccc(OC)cc1O`: the “Ratio CC50/IC50” value in data set [1] was 3.38; in data set [2], 19.6; in data set [4] it was 3.27. Besides, the IC50 in data set [3] stood at 29 µM; in data set [6], 30 µM; in data set [7], 5 µM. The CC50 in data set [5] came out at 98 µM.

For `COc1ccc(C(=O)c2ccc(=O)n(/C=C/Nc3cccc4ccccc34)c2)c(O)c1`, the “Ratio CC50/IC50” value in data set [1] was 3.17; in data set [2], less than 2.5; in data set [4], less than 0.67. The IC50 in data set [3] is 77 µM; in data set [6], more than 364 µM; in data set [7], more than 97 µM. This compound had a cytotoxic concentration (CC50) in data set [5] of 244 µM.

On to `CCCCn1cc(C(=O)c2ccc(OC)cc2O)ccc1=O`, for which the results for the “Ratio CC50/IC50” value in data set [1], in data set [2] and in data set [4] were less than 0.5, less than 0.5 and 2.34, respectively. Further, the figures for the IC50 in data set [3], in data set [6] and in data set [7] were more than 133 µM, 28.6 µM and more than 133 µM, respectively. This compound also returned a half-maximal cytotoxic concentration (CC50) in data set [5] of 67 µM.

Regarding `COc1ccc(/C(=N/Cc2ccccc2F)c2ccc(=O)n(Cc3ccccc3F)c2)c(O)c1`, the entries for the “Ratio CC50/IC50” value in data set [1], in data set [2] and in data set [4] were 0.71, 1.7 and 0.55, respectively. Besides, the IC50 came out at 72 µM in data set [3], 92.6 µM in data set [6] and 30 µM in data set [7]. In data set [5], this compound registered a cytotoxic concentration (CC50) of 51 µM.

In the case of `COc1ccc(/C(=N/Cc2ccc(F)c(F)c2)c2ccc(=O)n(Cc3ccc(F)c(F)c3)c2)c(O)c1`, the “Ratio CC50/IC50” value in data set [1] is reported as 0.41; in data set [2] it was less than 0.5; in data set [4], 2.07. In addition, the values for the IC50 in data set [3], in data set [6] and in data set [7] were 496 µM, 97.5 µM and more than 403 µM, respectively. This compound also showed a CC50 in data set [5] of 201 µM.
